Source: ChEMBL document CHEMBL2203269, “Target-Activated Prodrugs (TAPs) for the Autoregulated Inhibition of MMP12” (ACS Med Chem Lett, 2012)

Substrate: CC(C)C[C@H](NC(=O)CN(C(=O)[C@H](CC(C)C)NC(=O)[C@@H]1CCCN1C(=O)OCc1ccccc1)S(=O)(=O)c1ccc(-c2ccccc2)cc1)C(=O)N[C@@H](CCC(=O)O)C(=O)N[C@@H](CCC(=O)O)C(=O)N[C@@H](C)C(N)=O
Assay: Ratio of Kcat to Km for human MMP-12
Method in brief: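 Recombinant human MMP12 was incubated with the peptidic prodrug substrate. Cleavage at the N terminus of the P1 leucine was monitored by HPLC, and kcat/Km was determined from the HPLC data.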

B1: Macrophage metalloelastase (Homo sapiens), P39900 (protein)
chain: MKFLLILLLQATASGALPLNSSTSLEKNNVLFGERYLEKFYGLEINKLPVTKMKYSGNLMKEKIQEMQHFLGLKVTGQLDTSTLEMMHAPRCGVPDVHHFREMPGGPVWRKHYITYRINNYTPDMNREDVDYAIRKAFQVWSNVTPLKFSKINTGMADILVVFARGAHGDFHAFDGKGGILAHAFGPGSGIGGDAHFDEDEFWTTHSGGTNLFLTAVHEIGHSLGLGHSSDPKAVMFPTYKYVDINTFRLSADDIRGIQSLYGDPKENQRLPNPDNSEPALCDPNLSFDAVTTVGNKIFFFKDRFFWLKVSERPKTSVNLISSLWPTLPSGIEAAYEIEARNQVFLFKDDKYWLISNLRPEPNYPKSIHSFGFPNFVKKIDAAVFNPRFYRTYFFVDNQYWRYDERRQMMDPGYPKLITKNFQGIGPKIDAVFYSKNKYYYFFQGSNQFEYDFLLQRITKTLKSNSWFGC
Work on B1 yielded a kcat/Km of 3.7 ×10³ /M.s.
